Values after ≈ are worked out from the molar mass of the structure shown.
Key:
Trypanosoma cruzi = assay: WHO-TDR: Chagas disease; type: functional, organism-based, Homo sapiens; settings: MRC5
Procedure, shortened: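 A diverse library of 10,000 compounds from Life Chemicals, filtered for drug-likeness and reactive groups, was screened against intracellular amastigotes of Trypanosoma cruzi Tulahuen CL2 beta-galactosidase strain. The parasites were grown in MRC-5SV2 human lung fibroblast host cells, and a reference drug served as positive control under previously published standard procedures. Antiparasitic potency is given as IC50.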

[1] = WHO-TDR: Cytotoxicity; type: toxicity, cell-based; settings: human, MRC5 cells
Brugia malayi = assay: WHO-TDR: Lymphatic Filariasis; type: functional; set-up: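 tested at 10 µM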
Procedure, shortened: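 Following previously published standard procedures, compounds were tested on whole Brugia malayi microfilariae, with reference drugs as positive controls. They came from a diverse Life Chemicals collection of 10,000 compounds filtered for drug-likeness and reactive groups. Results appear as percent inhibition and as IC50.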

Schistosoma mansoni = assay: WHO-TDR: Schistosomiasis; type: functional; set-up: concentration or dose not given beside the values
Procedure, shortened: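 Activity appears as percent inhibition and as IC50. The underlying screen tested a diverse library of 10,000 compounds, supplied by Life Chemicals, on whole larval and/or adult worms of the Puerto Rican strain of Schistosoma mansoni.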

Plasmodium falciparum K1 = assay: WHO-TDR: Malaria; type: functional, organism-based, Homo sapiens; settings: Erythrocyte
Procedure, shortened: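 Whole-organism screen of a 10,000-compound diverse library from Life Chemicals, filtered for drug-likeness and reactive groups, against intra-erythrocytic Plasmodium falciparum K1 strain in human red blood cells. The assay followed previously published standard procedures, with a reference drug as positive control. Antiplasmodial potency is reported as IC50.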

Onchocerca ochengi = assay: WHO-TDR: Onchocerciasis; type: functional; set-up: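 at 12.5 µM on microfilariae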
Procedure, shortened: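 Following previously published standard procedures, with reference drugs as positive controls, a diverse Life Chemicals library was tested on whole Onchocerca ochengi or Onchocerca lienalis microfilariae. The library held 10,000 compounds filtered for drug-likeness and reactive groups. Activity is recorded both as percent inhibition and as IC50.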

[2] = system: Trypanosoma brucei brucei; assay: WHO-TDR: Human African Trypanosomiasis (HAT); type: functional, organism-based; settings: Squib-427
Procedure, shortened: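 Whole-organism screen of a 10,000-compound diverse library from Life Chemicals, filtered for drug-likeness and reactive groups, against bloodstream forms of Trypanosoma brucei Squib 427 strain. The assay followed previously published standard procedures, with reference drugs as positive controls. Antiparasitic potency is reported as IC50.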

Leishmania infantum = assay: WHO-TDR: Leishmaniasis; type: functional, organism-based, Mus musculus; settings: Macrophage
Procedure, shortened: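 Whole-organism screen of a 10,000-compound diverse library from Life Chemicals, filtered for drug-likeness and reactive groups, against intracellular amastigotes of Leishmania infantum MHOM/MA(BE)/67 in murine peritoneal macrophage host cells. The assay followed previously published standard procedures, with a reference drug as positive control. Antiparasitic potency is reported as IC50.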

| SMILES | IC50 (Trypanosoma cruzi) [µg/mL] | IC50 [1] [µg/mL] | % Inhibition (Brugia malayi) [%] | % Inhibition (Schistosoma mansoni) [%] | IC50 (Plasmodium falciparum K1) [µg/mL] | % Inhibition (Onchocerca ochengi) [%] | IC50 [2] [µg/mL] | IC50 (Leishmania infantum) [µg/mL] |
| --- | --- | --- | --- | --- | --- | --- | --- | --- |
| CCOc1ncccc1C(=O)N1CCN(c2ccc(-c3ccc(Cl)cc3)nn2)CC1 | 8.92 (≈ 21 µM) | > 12.7 | 0 | 100 | > 12.7 | 0 | > 12.7 | > 12.7 |
| CC(C)(C)C(=O)N1CCN(c2ccc(-c3ccncc3)nn2)CC1 | > 9.76 | > 9.76 | 33.33 | 100 | > 9.76 | 0 | > 9.76 | > 9.76 |
| O=C(c1ccc(F)cc1F)N1CCN(c2ccc(-c3cccnc3)nn2)CC1 | > 11.4 | > 11.4 | 33.33 | 0 | > 11.4 | 0 | > 11.4 | 0.37 (≈ 0.97 µM) |
| O=C(C1CC1)N1CCN(c2ccc(-c3ccccn3)nn2)CC1 | 2.1 (≈ 6.77 µM) | 2.38 (≈ 7.7 µM) | 33.33 | 25 | 1.05 (≈ 3.39 µM) | 100 | 2.94 (≈ 9.49 µM) | > 9.28 |
| COc1cccc(C(=O)N2CCN(c3ccc(-c4ccccn4)nn3)CC2)c1OC | 0.421 (≈ 1.04 µM) | 5.68 (≈ 14 µM) | 33.33 | 33.3 | 0.548 (≈ 1.35 µM) | 100 | 3.85 (≈ 9.49 µM) | 1.81 (≈ 4.46 µM) |
| CC(C)CC(=O)N1CCN(c2ccc(-c3ccccn3)nn2)CC1 | 0.763 (≈ 2.34 µM) | 3.86 (≈ 11.9 µM) | 33.33 | 25 | 1.13 (≈ 3.46 µM) | 100 | 3.09 (≈ 9.49 µM) | 3.09 (≈ 9.49 µM) |
| O=C(C1CCCC1)N1CCN(c2ccc(-c3ccccn3)nn2)CC1 | 1.19 (≈ 3.52 µM) | 4.9 (≈ 14.5 µM) | 33.33 | 41.7 | 4.13 (≈ 12.3 µM) | 0 | 3.2 (≈ 9.49 µM) | 0.328 (≈ 0.972 µM) |
| O=C(CC1CCCC1)N1CCN(c2ccc(-c3ccccn3)nn2)CC1 | 0.466 (≈ 1.33 µM) | 5.57 (≈ 15.9 µM) | 33.33 | 33.3 | 0.731 (≈ 2.08 µM) | 0 | 0.409 (≈ 1.16 µM) | 0.341 (≈ 0.97 µM) |
| O=S(=O)(c1cccc(F)c1)N1CCN(c2ccc(-c3ccncc3)nn2)CC1 | > 12 | > 12 | 33.33 | 0 | > 12 | 0 | > 12 | 0.388 (≈ 0.971 µM) |
| COc1ccc(S(=O)(=O)N2CCN(c3ccc(-c4ccncc4)nn3)CC2)c(OC)c1 | 5.69 (≈ 12.9 µM) | > 13.2 | 33.33 | 0 | 2.48 (≈ 5.62 µM) | 0 | > 13.2 | 0.429 (≈ 0.972 µM) |
| CS(=O)(=O)N1CCN(c2ccc(-c3ccccn3)nn2)CC1 | 0.22 (≈ 0.689 µM) | > 9.58 | 0 | 0 | > 9.58 | 0 | > 9.58 | > 9.58 |
| O=S(=O)(c1ccc(Cl)s1)N1CCN(c2ccc(-c3ccccn3)nn2)CC1 | 0.438 (≈ 1.04 µM) | > 12.7 | 0 | 0 | > 12.7 | 0 | > 12.7 | > 12.7 |
| COc1ccc(C)cc1S(=O)(=O)N1CCN(c2ccc(-c3cccs3)nn2)CC1 | > 12.9 | > 12.9 | 0 | 0 | > 12.9 | 0 | > 12.9 | 0.418 (≈ 0.971 µM) |
| O=S(=O)(c1cccnc1)N1CCN(c2ccc(-c3cccs3)nn2)CC1 | > 11.6 | > 11.6 | 50 | 0 | > 11.6 | 0 | > 11.6 | 0.376 (≈ 0.97 µM) |
| O=C(Nc1ccc(F)cc1)Nc1cccc(-c2ccc(N3CCCC3)nn2)c1 | > 11.3 | > 11.3 | 0 | 0 | > 11.3 | 100 | > 11.3 | > 11.3 |
| COc1ccc(-c2cccc(NC(=O)Nc3ccc(C)cc3)c2)nn1 | 7.36 (≈ 22 µM) | > 10 | 0 | 58.3 | > 10 | 100 | > 10 | > 10 |

| SMILES | IC50 (Trypanosoma cruzi) [µg/mL] | IC50 [1] [µg/mL] | % Inhibition (Brugia malayi) [%] | % Inhibition (Schistosoma mansoni) [%] | IC50 (Plasmodium falciparum K1) [µg/mL] | % Inhibition (Onchocerca ochengi) [%] | IC50 [2] [µg/mL] | IC50 (Leishmania infantum) [µg/mL] |
| --- | --- | --- | --- | --- | --- | --- | --- | --- |
| Cc1ccc(C(=O)Nc2nnc(Cc3cccs3)o2)cc1C | 3.01 (≈ 9.61 µM) | > 9.4 | 50 | 25 | > 9.4 | 0 | 0.383 (≈ 1.22 µM) | > 9.4 |
| O=C(Nc1nnc(Cc2cccs2)o1)c1cc(Cl)sc1Cl | 0.632 (≈ 1.75 µM) | 0.967 (≈ 2.68 µM) | 0 | 0 | > 10.8 | 0 | 0.342 (≈ 0.949 µM) | > 10.8 |
| CCSc1ccccc1C(=O)Nc1nnc(Cc2cccs2)o1 | 3.48 (≈ 10.1 µM) | 9.48 (≈ 27.5 µM) | 0 | 33.3 | > 10.4 | 0 | 3.35 (≈ 9.71 µM) | 0.336 (≈ 0.973 µM) |
| O=C(Cc1csc(SCC(=O)c2ccccc2)n1)NCCC1=CCCCC1 | 3.65 (≈ 9.11 µM) | > 12 | 0 | 33.3 | > 12 | 100 | 5.07 (≈ 12.6 µM) | > 12 |
| NC(=O)Cc1csc(SCC(=O)c2ccccc2)n1 | > 8.77 | > 8.77 | 0 | 16.7 | > 8.77 | 0 | > 8.77 | 0.284 (≈ 0.971 µM) |
| CCOC(=O)c1sc(-c2ccccc2)cc1NC(=O)c1ccnn1C | > 10.7 | > 10.7 | 0 | 0 | > 10.7 | 0 | > 10.7 | 0.345 (≈ 0.971 µM) |
| Cn1nccc1C(=O)Nc1nc2c(s1)CSc1ccccc1-2 | 2.05 (≈ 6.23 µM) | 0.145 (≈ 0.442 µM) | 0 | 100 | > 9.85 | 100 | 0.315 (≈ 0.959 µM) | 3.19 (≈ 9.71 µM) |
| Cn1nccc1C(=O)Nc1sc(-c2ccccc2)cc1C(N)=O | 6.26 (≈ 19.2 µM) | 8.31 (≈ 25.4 µM) | 0 | 100 | > 9.79 | 0 | 3.17 (≈ 9.71 µM) | 3.17 (≈ 9.71 µM) |
| COc1ccc(-c2ccc(N3CCN(C(=O)c4c(F)cccc4F)CC3)nn2)cc1OC | > 13.2 | > 13.2 | 0 | 8.3 | > 13.2 | 0 | > 13.2 | 0.428 (≈ 0.972 µM) |
| O=C(Nc1nnc(-c2ccc(Br)s2)o1)C1CCCN1S(=O)(=O)c1cccs1 (stereo not drawn) | > 14.7 | > 14.7 | 0 | 8.3 | > 14.7 | 0 | 6.68 (≈ 13.6 µM) | 0.475 (≈ 0.971 µM) |
| CN(C1CC1)S(=O)(=O)c1ccc(C(=O)Nc2nnc(-c3ccc(Br)s3)o2)cc1 | 4.76 (≈ 9.85 µM) | 3.91 (≈ 8.09 µM) | 0 | 0 | > 14.5 | 100 | 4.75 (≈ 9.83 µM) | 4.69 (≈ 9.71 µM) |
| Cc1cc(C(=O)Nc2nnc(-c3ccc(Br)s3)o2)nn1C | > 11 | 3.2 (≈ 8.68 µM) | 0 | 8.3 | > 11 | 100 | > 11 | > 11 |
| O=C(Nc1nnc(-c2ccc(Br)s2)o1)c1ccno1 | > 10.2 | > 10.2 | 0 | 16.7 | > 10.2 | 0 | > 10.2 | 0.331 (≈ 0.97 µM) |
| COc1ccc(-c2nnc(NC(=O)c3ccn(C)n3)o2)cc1OC | > 9.88 | 1.41 (≈ 4.28 µM) | 0 | 25 | > 9.88 | 100 | > 9.88 | > 9.88 |
| COc1ccc(OC)c2sc(N(CC3CCCO3)C(=O)c3ccn(C)n3)nc12 (stereo not drawn) | > 12.1 | > 12.1 | 0 | 16.7 | > 12.1 | 0 | > 12.1 | 0.391 (≈ 0.971 µM) |
